≈ marks a conversion by molar mass, not a printed value.
What was measured:
Streptococcus pneumoniae [1] = experiment: Antimicrobial activity against Streptococcus pneumoniae 8 expressing inducible ermB after 20 hrs by agar dilution method; type: functional; details: Streptococcus pneumoniae, 20 h; read-out: MIC
Outline: (§1)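 Streptococci, H. influenzae and M. catarrhalis were precultured on blood agar plates. Suspensions of about 10⁶ CFU/ml were inoculated onto sensitivity disk agar supplemented with 5% horse blood and incubated at 37 °C for 20 h. MIC was read as the lowest drug concentration with no visible growth.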

Streptococcus pneumoniae [2] = experiment: Antimicrobial activity against Streptococcus pneumoniae 9 expressing mefA after 20 hrs by agar dilution method; type: functional; details: Streptococcus pneumoniae, 20 h; read-out: MIC; outline: as §1
Streptococcus pneumoniae [3] = experiment: Antimicrobial activity against Streptococcus pneumoniae 10 expressing mefA after 20 hrs by agar dilution method; type: functional; details: Streptococcus pneumoniae, 20 h; read-out: MIC; outline: as §1
Streptococcus pyogenes [4] = experiment: Antimicrobial activity against drug-susceptible Streptococcus pyogenes 1 after 20 hrs by agar dilution method; type: functional; details: Streptococcus pyogenes, 20 h; read-out: MIC; outline: as §1
Streptococcus pyogenes [5] = experiment: Antimicrobial activity against Streptococcus pyogenes 2 constitutively expressing ermB after 20 hrs by agar dilution method; type: functional; outline: as §1
Streptococcus pyogenes [6] = experiment: Antimicrobial activity against Streptococcus pyogenes 3 expressing mefA after 20 hrs by agar dilution method; type: functional; details: Streptococcus pyogenes, 20 h; read-out: MIC; outline: as §1
Moraxella catarrhalis [7] = experiment: Antimicrobial activity against drug-susceptible Moraxella catarrhalis 1 after 20 hrs by agar dilution method; type: functional; outline: as §1
Moraxella catarrhalis [8] = experiment: Antimicrobial activity against drug-susceptible Moraxella catarrhalis 2 after 20 hrs by agar dilution method; type: functional; outline: as §1
Haemophilus influenzae [9] = experiment: Antimicrobial activity against drug-susceptible Haemophilus influenzae 1 after 20 hrs by agar dilution method; type: functional; details: Haemophilus influenzae, 20 h; read-out: MIC; outline: as §1
Haemophilus influenzae [10] = experiment: Antimicrobial activity against drug-susceptible Haemophilus influenzae 2 after 20 hrs by agar dilution method; type: functional; details: Haemophilus influenzae, 20 h; read-out: MIC; outline: as §1
Haemophilus influenzae [11] = experiment: Antimicrobial activity against drug-susceptible Haemophilus influenzae 3 after 20 hrs by agar dilution method; type: functional; details: Haemophilus influenzae, 20 h; read-out: MIC; outline: as §1
Haemophilus influenzae [12] = experiment: Antimicrobial activity against drug-susceptible Haemophilus influenzae 4 after 20 hrs by agar dilution method; type: functional; details: Haemophilus influenzae, 20 h; read-out: MIC; outline: as §1
Staphylococcus aureus [13] = experiment: Antimicrobial activity against drug-susceptible Staphylococcus aureus 209P JC-1 after 20 hrs by agar dilution method; type: functional
Outline: (§2)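 Agar dilution MIC. S. aureus seed culture was grown in sensitivity test broth. Cell suspension (about 10⁶ CFU/ml) was inoculated onto sensitivity disk agar with 5% horse blood and incubated at 37 °C for 20 h. MIC was the lowest drug concentration that prevented visible growth.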

Staphylococcus aureus [14] = experiment: Antimicrobial activity against drug-susceptible Staphylococcus aureus 2 after 20 hrs by agar dilution method; type: functional; outline: as §2
Staphylococcus aureus [15] = experiment: Antimicrobial activity against drug-susceptible Staphylococcus aureus 3 after 20 hrs by agar dilution method; type: functional; outline: as §2
Staphylococcus aureus [16] = experiment: Antimicrobial activity against Staphylococcus aureus 4 constitutively expressing ermA after 20 hrs by agar dilution method; type: functional; outline: as §2
Staphylococcus aureus [17] = experiment: Antimicrobial activity against Staphylococcus aureus 5 expressing inducible ermB after 20 hrs by agar dilution method; type: functional; outline: as §2
Streptococcus pneumoniae [18] = experiment: Antimicrobial activity against drug-susceptible Streptococcus pneumoniae DP1 Type1 after 20 hrs by agar dilution method; type: functional; outline: as §1
Streptococcus pneumoniae [19] = experiment: Antimicrobial activity against drug-susceptible Streptococcus pneumoniae 2 after 20 hrs by agar dilution method; type: functional; details: Streptococcus pneumoniae, 20 h; read-out: MIC; outline: as §1
Streptococcus pneumoniae [20] = experiment: Antimicrobial activity against drug-susceptible Streptococcus pneumoniae 3 after 20 hrs by agar dilution method; type: functional; details: Streptococcus pneumoniae, 20 h; read-out: MIC; outline: as §1
Streptococcus pneumoniae [21] = experiment: Antimicrobial activity against Streptococcus pneumoniae 4 constitutively expressing ermB after 20 hrs by agar dilution method; type: functional; details: Streptococcus pneumoniae, 20 h; read-out: MIC; outline: as §1
Streptococcus pneumoniae [22] = experiment: Antimicrobial activity against Streptococcus pneumoniae 5 constitutively expressing ermB/mefA after 20 hrs by agar dilution method; type: functional; details: Streptococcus pneumoniae, 20 h; read-out: MIC; outline: as §1
Streptococcus pneumoniae [23] = experiment: Antimicrobial activity against Streptococcus pneumoniae 6 constitutively expressing ermB after 20 hrs by agar dilution method; type: functional; details: Streptococcus pneumoniae, 20 h; read-out: MIC; outline: as §1
Streptococcus pneumoniae [24] = experiment: Antimicrobial activity against Streptococcus pneumoniae 7 expressing inducible ermB after 20 hrs by agar dilution method; type: functional; details: Streptococcus pneumoniae, 20 h; read-out: MIC; outline: as §1
Staphylococcus aureus [25] = experiment: Antimicrobial activity against Staphylococcus aureus 6 expressing inducible ermC after 20 hrs by agar dilution method

CCOC(=O)[C@H]1[C@H](C)O[C@@H](O[C@H]2[C@H](N(C)C)[C@@H](O)[C@H](O[C@H]3[C@@H](CC=O)C[C@@H](C)[C@@H](O)CN(C)CCC(CCCc4ccnc5ccccc45)NC(=O)C[C@@H](OC(=O)CC)[C@@H]3OC)O[C@@H]2C)C[C@@]1(C)O (stereo in doubt; form 1)
MIC (Streptococcus pneumoniae [1]): 32 µg/mL (≈ 32.9 µM)
MIC (Streptococcus pneumoniae [2]): 0.13 µg/mL (≈ 0.134 µM)
MIC (Streptococcus pneumoniae [3]): 0.13 µg/mL (≈ 0.134 µM)
MIC (Streptococcus pyogenes [4]): 0.25 µg/mL (≈ 0.257 µM)
MIC (Streptococcus pyogenes [5]): > 128 µg/mL
MIC (Streptococcus pyogenes [6]): 2 µg/mL (≈ 2.06 µM)
MIC (Moraxella catarrhalis [7]): 2 µg/mL (≈ 2.06 µM)
MIC (Moraxella catarrhalis [8]): 2 µg/mL (≈ 2.06 µM)
MIC (Haemophilus influenzae [9]): 32 µg/mL (≈ 32.9 µM)
MIC (Haemophilus influenzae [10]): 2 µg/mL (≈ 2.06 µM)
MIC (Haemophilus influenzae [11]): 8 µg/mL (≈ 8.22 µM)
MIC (Haemophilus influenzae [12]): 8 µg/mL (≈ 8.22 µM)
MIC (Staphylococcus aureus [13]): 1 µg/mL (≈ 1.03 µM)
MIC (Staphylococcus aureus [14]): 1 µg/mL (≈ 1.03 µM)
MIC (Staphylococcus aureus [15]): 0.5 µg/mL (≈ 0.514 µM)
MIC (Staphylococcus aureus [16]): > 128 µg/mL
MIC (Staphylococcus aureus [17]): 1 µg/mL (≈ 1.03 µM)
MIC (Streptococcus pneumoniae [18]): 0.06 µg/mL (≈ 0.0617 µM)
MIC (Streptococcus pneumoniae [19]): 0.13 µg/mL (≈ 0.134 µM)
MIC (Streptococcus pneumoniae [20]): 0.13 µg/mL (≈ 0.134 µM)
MIC (Streptococcus pneumoniae [21]): > 128 µg/mL
MIC (Streptococcus pneumoniae [22]): > 128 µg/mL
MIC (Streptococcus pneumoniae [23]): > 128 µg/mL
MIC (Streptococcus pneumoniae [24]): 32 µg/mL (≈ 32.9 µM)
MIC (Staphylococcus aureus [25]): 1 µg/mL (≈ 1.03 µM)

— ChEMBL document CHEMBL1151705, “Novel azalides derived from 16-membered macrolides. Part II: Isolation of the linear 9-formylcarboxylic acid and its sequential macrocyclization with an amino alcohol or an azidoamine” (2008)
